Assay results reported in publication PMC8146373 (Biochemical pharmacology, 2021).

Assays:
GLP-1R [1] = target: T1, GLP-1R (Homo sapiens, UniProt P43220); assay: GLP-1R agonist cAMP accumulation assay, GLP-1R-overexpressing HEK-293T cells; assay type: cell-based
INS-1 832/13 cells = assay: Glucose stimulated insulin secretion; assay type: cell-based, rat; conditions: 20 μM compound, 15 mM glucose
SCTR K317A = SCTR K317A (Homo sapiens, UniProt P47872, K338A); assay: Mutational study, cAMP assay in HEK-293 cells transiently expressing SCTR K317A; assay type: cell-based; conditions: 12.5–25 μM compound
GLP-1R [2] = target: T2, GLP-1R (Rattus norvegicus, UniProt P32301); assay: cAMP assay; assay type: cell-based; conditions: INS-1 cells, 12.5 μM compound
T2 sequence (P32301 22-463): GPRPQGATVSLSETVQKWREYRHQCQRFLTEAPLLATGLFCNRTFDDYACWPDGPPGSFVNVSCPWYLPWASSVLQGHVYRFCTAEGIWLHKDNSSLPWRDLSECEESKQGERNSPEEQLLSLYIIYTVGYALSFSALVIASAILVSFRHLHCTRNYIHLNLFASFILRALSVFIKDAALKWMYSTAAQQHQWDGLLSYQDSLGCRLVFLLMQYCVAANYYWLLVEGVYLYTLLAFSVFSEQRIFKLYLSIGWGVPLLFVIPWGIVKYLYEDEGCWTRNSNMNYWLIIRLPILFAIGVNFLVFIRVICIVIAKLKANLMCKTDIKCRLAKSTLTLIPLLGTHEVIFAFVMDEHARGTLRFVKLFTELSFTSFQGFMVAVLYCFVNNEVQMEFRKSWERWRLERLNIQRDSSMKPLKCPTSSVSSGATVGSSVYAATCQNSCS
Outline: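 INS-1 832/13 cells (passage 18–29) were detached at 80–90% confluency, spun 300xg for 3 min and diluted in stimulation buffer. […] Cells were incubated 30 min at RT. LANCE Ultra detection (Eu-cAMP, ULight antibody) was read as TR-FRET after 60 min at RT.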

GLP-1R [3] = target: T1, GLP-1R; assay: Allosteric activity studies; assay type: cell-based
SCTR [4] = target: T3, SCTR (Homo sapiens, UniProt P47872); assay: SCTR PAM; assay type: cell-based
SCTR [5] = target: T3, SCTR; assay: SCTR Sec-FL; assay type: cell-based
GLP-1R [6] = target: T1, GLP-1R; assay: cAMP wash-out experiment, GLP-1R-overexpressing HEK-293T cells; assay type: cell-based; conditions: 25 μM compound, triple wash
GLP-1R [7] = target: T1, GLP-1R; assay: GLP-1R PAM; assay type: cell-based
SNAP-SCTR = SNAP-SCTR (Homo sapiens, UniProt P47872); assay: TR-FRET SNAP-SCTR competition binding with Fluo-Sec, HEK-293 SNAP-SCTR membranes
GLP-1R C347A = GLP-1R C347A (Homo sapiens, UniProt P43220, C347A); assay type: cell-based; conditions: 12.5–25 μM compound
Outline: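 HEK-293 cells were transfected with 0.5 μg DNA/well of GLP-1R WT or C347A construct and harvested after 24 h into stimulation buffer. Cells were added to wells with DMSO or 12.5–25 μM compound. […] HTRF cAMP readout; four-parameter variable-slope fit; duplicates, ≥3 experiments.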

SCTR K317C = SCTR K317C (Homo sapiens, UniProt P47872, K338C); assay: Mutational study, cAMP assay in HEK-293 cells transiently expressing SCTR K317C; assay type: cell-based; conditions: 12.5–25 μM compound
SCTR K317C, sequence (P47872 22-440 K338C limits assumed): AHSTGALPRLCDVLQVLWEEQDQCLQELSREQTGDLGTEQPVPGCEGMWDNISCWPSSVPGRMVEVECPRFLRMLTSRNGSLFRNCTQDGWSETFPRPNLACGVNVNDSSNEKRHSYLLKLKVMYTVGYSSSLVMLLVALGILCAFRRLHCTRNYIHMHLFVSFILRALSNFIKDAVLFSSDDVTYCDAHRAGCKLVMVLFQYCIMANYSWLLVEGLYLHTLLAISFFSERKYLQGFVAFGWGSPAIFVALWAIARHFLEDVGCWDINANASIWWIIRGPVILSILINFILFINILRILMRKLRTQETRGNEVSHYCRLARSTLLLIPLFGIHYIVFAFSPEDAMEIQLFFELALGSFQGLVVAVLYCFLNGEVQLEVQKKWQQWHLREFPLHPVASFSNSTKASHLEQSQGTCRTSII
SCTR K317C, sequence (P09683 28-54 partner limits assumed): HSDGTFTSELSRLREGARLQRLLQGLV

T3 sequence (P47872 23-440): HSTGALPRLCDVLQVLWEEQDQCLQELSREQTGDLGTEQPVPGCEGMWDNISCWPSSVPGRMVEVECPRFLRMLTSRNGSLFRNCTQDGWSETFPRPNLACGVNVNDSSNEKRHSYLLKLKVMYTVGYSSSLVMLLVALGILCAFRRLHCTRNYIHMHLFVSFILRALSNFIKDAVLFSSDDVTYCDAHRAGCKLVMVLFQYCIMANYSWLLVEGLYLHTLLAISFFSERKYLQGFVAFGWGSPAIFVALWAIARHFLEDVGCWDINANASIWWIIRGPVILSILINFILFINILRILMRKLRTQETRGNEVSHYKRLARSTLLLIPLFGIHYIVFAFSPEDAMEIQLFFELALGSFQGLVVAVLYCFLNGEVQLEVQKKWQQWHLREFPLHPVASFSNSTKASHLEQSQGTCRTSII
T1 sequence (P43220 24-463): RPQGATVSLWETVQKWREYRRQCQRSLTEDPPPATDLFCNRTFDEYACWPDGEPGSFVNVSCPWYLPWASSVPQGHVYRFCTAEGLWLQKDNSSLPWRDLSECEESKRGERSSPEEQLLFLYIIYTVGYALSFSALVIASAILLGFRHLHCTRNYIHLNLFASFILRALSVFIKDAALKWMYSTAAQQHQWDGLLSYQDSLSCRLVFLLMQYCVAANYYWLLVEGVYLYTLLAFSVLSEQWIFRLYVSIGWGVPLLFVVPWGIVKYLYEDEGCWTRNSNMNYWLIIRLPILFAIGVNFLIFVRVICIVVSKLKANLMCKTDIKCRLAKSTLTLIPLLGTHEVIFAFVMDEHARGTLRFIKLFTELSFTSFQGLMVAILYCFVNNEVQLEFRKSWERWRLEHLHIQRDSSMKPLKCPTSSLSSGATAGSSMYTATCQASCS
SNAP-SCTR, sequence (P47872 23-440): as the sequence (P47872 23-440) above
GLP-1R C347A, sequence (P43220 24-463 C347A): as the sequence (P43220 24-463) above, with C324A counted along it
SCTR K317A, sequence (P47872 22-440 K338A limits assumed): as the sequence (P47872 22-440 K338C limits assumed) above, with C317A counted along it

CC[S+]([O-])c1nc(-c2cccc(OCc3ccccc3)c2)cc(C(F)(F)F)n1 (stereo not shown) [BETP, 4-(3-(Benzyloxy)phenyl)-2-(ethylsulfinyl)-6-(trifluoromethyl)pyrimidine]
EC50 (GLP-1R [1]): 0.8 ± 0.6 µM
GLP-1R agonist Emax (GLP-1R [1]; cAMP, no peptide ligand, mean ± SD, n.d. = not detected): 91 ± 16%
insulin secretion with GLP-1(9–36) co-stimulation (INS-1 832/13 cells; 1 μM GLP-1(9–36)): elevated insulin secretion
interaction between compound and GLP-1(9–36) treatment (two-way ANOVA) (INS-1 832/13 cells): significant interactions
insulin secretion in the absence of GLP-1(9–36) (INS-1 832/13 cells; vs DMSO): significantly enhanced
potentiating effects at SCTR K317A compared to WT (SCTR K317A): neither mutating Lys-317 to alanine nor to cysteine had an impact
effect on GLP-1 treatment (GLP-1R [2]): did not show a significant positive effect
increase of efficacy of GLP-1(9–36) (GLP-1R [2]): 106%
receptor activation by GLP-1(9–36) in presence of compound (GLP-1R [2]): around 50%
Kb (GLP-1R [3]): 3 µM
cooperativity factor α, GLP-1(9–36) (GLP-1R [3]; GLP-1R-overexpressing cells): 137
cooperativity factor β, GLP-1(9–36) (GLP-1R [3]; GLP-1R-overexpressing cells): 5.5
EC50 (SCTR [4]): 24 ± 12 µM
Emax (SCTR [4]; CHO-K1, read-out: SCTR PAM (3-pep mix) Emax): 51 ± 25%
EC50 (SCTR [5]): 31 ± 19 µM
Emax (SCTR [5]; CHO-K1, read-out: SCTR Sec-FL (PAM) Emax): 42 ± 2%
intrinsic activity (elevation of basal response), added before or after the wash step (GLP-1R [6]): substantial intrinsic activity
EC50 (GLP-1R [7]): 0.8 ± 0.2 µM
selectivity toward GLP-1Rs (over SCTR PAM potency) (GLP-1R [7]; GLP-1R EC50 vs SCTR PAM EC50): 30 fold
GLP-1R PAM (GLP-1) Emax (GLP-1R [7]; cAMP, EC20 of GLP-1, mean ± SD, n.d. = not detected): 76 ± 22%
EC50 (SNAP-SCTR): 17 ± 14 µM
Emax (SNAP-SCTR; read-out: SNAP-SCTR Binding Emax): 152 ± 11%
cooperative (PAM) effects on GLP-1(9–36) at GLP-1R C347A compared to WT (GLP-1R C347A): eradicated
intrinsic agonist activity at GLP-1R C347A compared to WT (GLP-1R C347A): eradicated
potentiating effects at SCTR K317C compared to WT (SCTR K317C): neither mutating Lys-317 to alanine nor to cysteine had an impact
